Test results: the array DNA melting data of Ke et al. (doi:10.1101/2024.01.08.574731)

Key:
[1] = folding enthalpy; higher = less favourable; fluorescence melt of hairpins on a sequencing array, two-state fit; conditions: sodium 0.088 M
Method in brief: (§1)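 With Cy3 and quencher oligos annealed, library hairpins on a sequenced MiSeq flow cell were imaged for Cy3 fluorescence in 50 mM Na-HEPES pH 8.0, 25 mM NaCl, in 2.5 °C steps up to 60 °C. Melting temperature and folding enthalpy were derived from bootstrapped two-state fits of signals normalised to pre-quench Cy3 and to control constructs. Four replicates were combined by inverse variance, with fitted temperatures raised by 9.35 °C to match UV melts.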

[2] = melting temperature; fluorescence melt of hairpins on a sequencing array, two-state fit, raised by 9.35 °C to match UV melts; conditions: sodium 0.088 M
Method in brief: as §1

GTAGTCGAAAGACATAC ((((((....))).)))
folding enthalpy [1]: -16.2 kcal/mol
Tm [2]: 35.2 °C

GCACACGGAAACGTATGC (((.(((....))).)))
folding enthalpy [1]: -28 kcal/mol
Tm [2]: 45.2 °C

GATCACGGAAACGCGATC ((((.((....)).))))
folding enthalpy [1]: -34.3 kcal/mol
Tm [2]: 48.2 °C

GAGGTTGGAAACAGTCTC (((..((....))..)))
folding enthalpy [1]: -10.1 kcal/mol
Tm [2]: 25.6 °C

GGAAGTGGAAACACTCCC ((.((((....)))).))
folding enthalpy [1]: -23 kcal/mol
Tm [2]: 42.7 °C

GGTGCTGGAAACAGCATC (.(((((....))))).)
folding enthalpy [1]: -30.3 kcal/mol
Tm [2]: 54.1 °C

GCTGAAGCGAAAGCTAGC (((..(((....))))))
folding enthalpy [1]: -18.6 kcal/mol
Tm [2]: 44.6 °C

GATCCGGTCCGGATC ((((((...))))))
folding enthalpy [1]: -40.6 kcal/mol
Tm [2]: 59.8 °C

CAAATGAAAATTTG (((((....)))))
folding enthalpy [1]: -12.8 kcal/mol
Tm [2]: 32.8 °C

GGTCCCGAAAGGGCGACC ((((((....)))..)))
folding enthalpy [1]: -14.3 kcal/mol
Tm [2]: 46 °C

GATCTTGCGTAAGATC ((((((....))))))
folding enthalpy [1]: -39.6 kcal/mol
Tm [2]: 43.6 °C

GGTCATGGAAACATAACC (((.(((....))).)))
folding enthalpy [1]: -18.5 kcal/mol
Tm [2]: 31.6 °C

GATCCAGATATGGATC ((((((....))))))
folding enthalpy [1]: -41.7 kcal/mol
Tm [2]: 57.1 °C

GTGTCACGAAAGTGGCAC (((.(((....))).)))
folding enthalpy [1]: -37.1 kcal/mol
Tm [2]: 67.3 °C

GAGCGGGCGAAAGCCCTC (((..(((....))))))
folding enthalpy [1]: -6.71 kcal/mol
Tm [2]: 25.9 °C

GCGCTTTCGAAAGAACGC (((..(((....))))))
folding enthalpy [1]: -34.8 kcal/mol
Tm [2]: 40.1 °C

GATCTGATGTCAGATC ((((((....))))))
folding enthalpy [1]: -53.1 kcal/mol
Tm [2]: 49.1 °C

GGCCACGGAAACACGGCC ((((..(....)..))))
folding enthalpy [1]: -32.5 kcal/mol
Tm [2]: 47.8 °C

TGAAAGAAATTTCA (((((....)))))
folding enthalpy [1]: -5.86 kcal/mol
Tm [2]: 26.4 °C

GAGGGAGGAAACTCCCTC (((((((....)))))))
folding enthalpy [1]: -41.1 kcal/mol
Tm [2]: 62.9 °C

GCGCCGCGAAAGCTTCGC (((..((....))..)))
folding enthalpy [1]: -15.6 kcal/mol
Tm [2]: 54.7 °C

GATCGTGGCCACGATC ((((((....))))))
folding enthalpy [1]: -62.6 kcal/mol
Tm [2]: 62.5 °C

GACATGGGAAACCATATC ((.((((....)))).))
folding enthalpy [1]: -14 kcal/mol
Tm [2]: 28 °C

GGGAGCACGAAAGTGCCC (((..(((....))))))
folding enthalpy [1]: -10.6 kcal/mol
Tm [2]: 59.1 °C

GGCTGCGGAAACGTAGCC ((((.((....)).))))
folding enthalpy [1]: -50.1 kcal/mol
Tm [2]: 61 °C

GCCAACGGAAACGTTGAC (.(((((....))))).)
folding enthalpy [1]: -16.5 kcal/mol
Tm [2]: 46.5 °C

GGAATGGGAAACTGTTCC ((((..(....)..))))
folding enthalpy [1]: -25.8 kcal/mol
Tm [2]: 35 °C

GAGTACGAAAGTAATCTC ((((((....)))..)))
folding enthalpy [1]: -27.2 kcal/mol
Tm [2]: 42.5 °C

GGTTGTGGAAACATAGCC ((.(.((....)).).))
folding enthalpy [1]: -19.1 kcal/mol
Tm [2]: 31.6 °C

GGAATGCGAAAGCAATCC (((.(((....))).)))
folding enthalpy [1]: -25.6 kcal/mol
Tm [2]: 50.9 °C

GCCACACGAAAGTGGGC (((.(((....))))))
folding enthalpy [1]: -24.6 kcal/mol
Tm [2]: 60.4 °C

GCGAGTTATCGC ((((....))))
folding enthalpy [1]: -24 kcal/mol
Tm [2]: 57.6 °C

GGGACCGAAAGGTGCCC ((((((....))).)))
folding enthalpy [1]: -17.7 kcal/mol
Tm [2]: 61 °C

GCCAAGGCGAAAGCCGGC (((..(((....))))))
folding enthalpy [1]: -15.7 kcal/mol
Tm [2]: 65.8 °C

GAAGTGAAAACTTC (((((....)))))
folding enthalpy [1]: -23.2 kcal/mol
Tm [2]: 43.1 °C

GATAACCGAAAGGTATC (((.(((....))))))
folding enthalpy [1]: -17.4 kcal/mol
Tm [2]: 38.9 °C

GCGCTGCGAAAGCACAGC ((..(((....)))..))
folding enthalpy [1]: -17.6 kcal/mol
Tm [2]: 49.9 °C

GATCGAGGTTCGATC ((((((...))))))
folding enthalpy [1]: -38.6 kcal/mol
Tm [2]: 51.6 °C

CGATAACGGAAACGTTCG (((..(((....))))))
folding enthalpy [1]: -16.1 kcal/mol
Tm [2]: 35.6 °C

GGTATCGGAAACAATACC (((((.(....).)))))
folding enthalpy [1]: -34.9 kcal/mol
Tm [2]: 31.6 °C

GGTAGACCGAAAGGTACC (((..(((....))))))
folding enthalpy [1]: -19.8 kcal/mol
Tm [2]: 38 °C

GCTACGCGAAAGCCAAGC (((..((....))..)))
folding enthalpy [1]: -13.3 kcal/mol
Tm [2]: 34.9 °C

GCGGCTTCCCGC ((((....))))
folding enthalpy [1]: -26.3 kcal/mol
Tm [2]: 58.2 °C

GCCATGCCGAAAGGCGGC (((..(((....))))))
folding enthalpy [1]: -18.6 kcal/mol
Tm [2]: 59.2 °C

TGGCAGAAATGCCA (((((....)))))
folding enthalpy [1]: -23.3 kcal/mol
Tm [2]: 54.2 °C

CGGTTCGGAAACGAGCCG (((.(((....))).)))
folding enthalpy [1]: -50.5 kcal/mol
Tm [2]: 58.6 °C
